Measured values as given in article PMC5839499 (Biomolecules & Therapeutics, 2018).
Entries after “also recorded” stand apart in the source; their conditions may differ. Values belong to the compound of their own block, whether it stands above or below them.

How the values were obtained:
[1] = system: HIT-T15, GLUTag, and HepG2; assay: Cytotoxicity assay; type: cell-based; conditions: MTT, 48 h
In short: (§1)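 MTT assay. Cells were seeded at 2–3×10⁴ cells/well and cultured 24 h. Test compound was added at a final 0.1–100 μM for 48 h. MTT (5 mg in PBS, pH 7.2) was added for 4 h at 37°C, then DMSO. Absorbance was read at 540 nm; % viability = treated/untreated absorbance ×100; n=3.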

[2] = Cytotoxicity assay; type: cell-based; conditions: human, HepG2 cells
In short: as §1

[3] = target: T1, human GPR119 (Homo sapiens, UniProt Q8TDV5); assay: cAMP accumulation assay; type: cell-based
T1 sequence (Q8TDV5 1-335): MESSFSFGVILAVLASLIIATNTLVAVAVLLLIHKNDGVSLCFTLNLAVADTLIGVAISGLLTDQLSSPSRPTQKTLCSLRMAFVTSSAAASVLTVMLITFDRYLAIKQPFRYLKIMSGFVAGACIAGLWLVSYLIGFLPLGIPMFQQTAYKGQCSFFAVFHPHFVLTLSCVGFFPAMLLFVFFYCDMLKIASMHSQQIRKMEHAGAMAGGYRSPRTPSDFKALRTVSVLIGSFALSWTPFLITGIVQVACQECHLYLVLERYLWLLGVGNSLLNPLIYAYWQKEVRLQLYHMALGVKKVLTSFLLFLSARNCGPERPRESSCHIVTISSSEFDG
In short: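 CHO-K1 cells carry doxycycline-inducible human GPR119 and a CRE-driven beta-lactamase reporter. Cells were seeded at 10⁴ cells/well, induced with doxycycline 1 ug/mL, and treated 5 h with test compound at varying concentrations (DMSO stocks diluted in medium). cAMP was read by ratiometric FRET beta-lactamase substrate, in triplicate per concentration, from ≥3 independent experiments.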

[4] = Cytotoxicity assay; type: cell-based; conditions: mouse, GLUTag L cells
In short: as §1

[5] = system: normal C57BL/6J mice; assay: Oral glucose tolerance test, single administration in normal mice; type: in vivo
[6] = Aqueous solubility in the buffer; type: physicochemical
[7] = system: normal C57BL/6J mice; assay: Blood active GLP-1 levels after single oral administration in normal mice; type: in vivo; conditions: 10 mg/kg oral, 30 minutes after administration, overnight-fasted mice
In short: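 Overnight-fasted male C57BL/6J mice (n=6) got a single oral dose of test compound, alone or with linagliptin (1 mg/kg). The control got 0.5% methyl cellulose vehicle. Blood was drawn 30 min after dosing, and active GLP-1 was measured against the vehicle group.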

[8] = system: DIO mice; assay: Oral glucose tolerance test, repeat administration for 4 weeks in DIO mice; type: in vivo
In short: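 17-week-old male DIO mice were dosed orally once daily for 4 weeks with vehicle (0.5% methyl cellulose), test compound, MBX2982 10 mg/kg, linagliptin 1 mg/kg, or combinations. OGTT was run on days 1 and 29 in overnight-fasted mice: dose, then an oral 2 g/kg glucose bolus 30 min later. Tail-vein glucose was read by glucometer at 0–120 min, and AUC0–2h was calculated.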

[9] = system: HIT-T15 cells; assay: Insulin release assay; type: cell-based, hamster
In short: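 HIT-T15 cells were seeded at 2×10⁵ cells/well and grown 48 h. They were washed in Krebs-Ringer bicarbonate buffer (pH 7.4, 0.2% BSA) and preincubated 60 min at 37°C with 5 mM glucose. Stimulation was with 0.1 uM test compound at 15 mM glucose, 60 min, 37°C; GSIS used 100 nM at 0, 3 and 15 mM glucose, 1 h. Supernatant insulin was measured by ELISA in triplicate.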

[10] = Pharmacokinetics of YH18968 in normal mice; type: in vivo, C57BL/6J mice; conditions: male, C57BL/6J, mouse, plasma
In short: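 Overnight-fasted 8-week-old male C57BL/6J mice, with free access to water, received 1 mg/kg iv via tail vein or oral doses of 1, 10 and 100 mg/kg as a suspension in 0.5% methyl cellulose; n=2 per time point. Plasma underwent protein precipitation and LC-MS/MS quantification. Parameters, including F, came from non-compartmental analysis.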

[11] = system: GLUTag cells; assay: GLP-1 release assay; type: cell-based, murine
In short: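 GLUTag cells (DMEM, 10% FBS) were seeded at 10⁵ cells/well and grown 48 h. They were washed twice with serum-free DMEM, then exposed to 0.1 uM test compound in serum-free DMEM at 37°C for 120 min. Supernatant was clarified by 5-min centrifugation, and GLP-1 was measured by ELISA in triplicate.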

Structure (SMILES): CCc1cnc(N2CCC(c3nc(COc4ccc(-n5cnnn5)cc4)cs3)CC2)nc1 [MBX2982, reference compound]
concentration up to which cytotoxicity was not observed [1]: 1000 nM
CC50 at 48 h [2]: 15900 nM
EC50 [3]: 11.2 nM
CC50 at 48 h [4]: 12200 nM

aqueous solubility [6]: poor
EC50 [3]: 2.8 nM
potency on human GPR119 relative to MBX2982 ([3]; more potent than MBX2982 (EC50 11.2 nM, same assay)): approximately 4 fold
potency of human GPR119 activation relative to MBX2982 ([3]; more potent than the reported effect of MBX2982 (EC50 8.33 nM, HEK293)): approximately 3 fold
AUC(0-inf) ([10]; iv, 1 mg/kg): 1620 ng·h/mL
AUC(0-t) ([10]; iv, 1 mg/kg): 1380 ng·h/mL
MRT ([10]; iv, 1 mg/kg): 3.4 h
Vd ([10]; iv, 1 mg/kg): 2.11 L/kg
clearance ([10]; iv, 1 mg/kg): 10.3 mL/min/kg
Tmax ([10]; po): 0.5 h
bioavailability ([10]; po): 4.8 to 40%
AUC(0-inf) ([10]; po, 1 mg/kg): 720 ng·h/mL
AUC(0-t) ([10]; po, 1 mg/kg): 550 ng·h/mL
Cmax ([10]; po, 1 mg/kg): 169 ng/mL
Tmax ([10]; po, 1 mg/kg): 0.5 h
bioavailability ([10]; po, 1 mg/kg): 40%
half-life ([10]; po, 1 mg/kg): 3.1 h
AUC(0-inf) ([10]; po, 10 mg/kg): 2960 ng·h/mL
AUC(0-t) ([10]; po, 10 mg/kg): 2470 ng·h/mL
Cmax ([10]; po, 10 mg/kg): 760 ng/mL
Tmax ([10]; po, 10 mg/kg): 0.5 h
bioavailability ([10]; po, 10 mg/kg): 18%
half-life ([10]; po, 10 mg/kg): 2.6 h
AUC(0-inf) ([10]; po, 100 mg/kg): 15800 ng·h/mL
AUC(0-t) ([10]; po, 100 mg/kg): 6540 ng·h/mL
Cmax ([10]; po, 100 mg/kg): 1470 ng/mL
Tmax ([10]; po, 100 mg/kg): 0.5 h
bioavailability ([10]; po, 100 mg/kg): 4.8%
half-life ([10]; po, 100 mg/kg): 9.2 h
EC50 ([11]; Mus musculus, GLUTag, read-out: EC50, GLP-1 secretion): 0.1 nM
Structure (SMILES): CC(C)c1nc(N2CCN(c3ncc(-c4ccc(-n5cnn([C@H]6CCOC6)c5=O)c(F)c4)cc3C#N)CC2)no1 [YH18968, (S)-5-(3-fluoro-4-(5-oxo-1-(tetrahydrofuran-3-yl)-1,5-dihydro-4H-1,2,4-triazol-4-yl)phenyl)-2-(4-(5-isopropyl-1,2,4-oxadiazol-3-yl)piperazin-1-yl)nicotinonitrile]
AUC for blood glucose in OGTT versus vehicle control ([5]; single oral 0.1, 1, and 10 mg/kg, dose-dependent): significantly lowered
glucose lowering effect compared with 30 mg/kg of MBX2982 ([5]; single oral 1 and 10 mg/kg): more potent glucose lowering effects
concentration up to which cytotoxicity was not observed [1]: 5000 nM
increase of active GLP-1 levels compared to the vehicle control [7]: 2.7 fold
AUC for blood glucose in OGTT versus vehicle control, day 1 ([8]; 1 mg/kg oral once daily, day 1, DIO mice): significantly lowered; also recorded: significant decrease
glucose lowering effect compared with 10 mg/kg of MBX2982, day 1 ([8]; 1 mg/kg oral, day 1, DIO mice): more potent glucose lowering effect
glucose-stimulated insulin secretion (GSIS) ([9]; 100 nM, 3 and 15 mM glucose, 1 h): enhanced in a glucose-dependent manner
insulin release without glucose ([9]; 100 nM, cells incubated without glucose, 1 h): no effect
insulin secretion ([9]; HIT-T15 cell, 0.1 uM, 15 mM glucose, 60 min): 1.9 fold
GLP-1 secretion ([11]; GLUTag cell, 0.1 uM, 120 min): 2.3 fold

Structure (SMILES): CC#CCn1c(N2CCC[C@@H](N)C2)nc2c1c(=O)n(Cc1nc(C)c3ccccc3n1)c(=O)n2C [linagliptin, reference compound]
AUC blood glucose level in OGTT ([8]; 1 mg/kg of linagliptin, DIO mice): near normal range
